ChEMBL document CHEMBL1140834, “Identifying the important structural elements of brominated furanones for inhibiting biofilm formation by Escherichia coli” (2008)
Activity calls are given as the source filed them. The rule behind the calls is not given here.

Tests used:
Escherichia coli [1] = assay: Antibacterial activity against Escherichia coli RP437/pRSH103 at 5 to 10 ug/ml; type: functional, organism-based
Procedure, shortened: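 Toxicity followed as growth curves. OD600 of E. coli cultures was monitored over time in LB medium with tetracycline, containing a range of furanone concentrations.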

Escherichia coli [2] = assay: Antibacterial activity against Escherichia coli at 60 ug/mL; type: functional, organism-based
Escherichia coli [3] = assay: Inhibition of Escherichia coli biofilm formation at 60 ug/mL; type: functional
Procedure, shortened: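 DsRed-express-labeled E. coli biofilms were grown 24 h at 37 C on 316 L stainless steel coupons, with furanone added to the growth medium. Imaged by confocal microscopy. Biomass, surface coverage and mean thickness were calculated from the images and expressed relative to a no-furanone control. Four replicates.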

Escherichia coli [4] = assay: Antibacterial activity against Escherichia coli RP437/pRSH103 assessed as reduction of colony forming unit at 40 ug/ml after 3 hrs; type: functional
Procedure, shortened: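 Viable counts (CFU/mL) taken before and after 3 h exposure at 37 C. A parallel culture given the same amount of ethanol (0.2%) served as negative control.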

SMILES | Activity (Escherichia coli [1]) | Activity (Escherichia coli [2]) | inhibition at 60 µg/mL (Escherichia coli [3]) [%] | CFU (Escherichia coli [4]) [mL⁻¹]
O=C1O/C(=C\Br)C(Br)=C1CBr | Active |  |  | 
CC1=C(Br)C(Br)(C(Br)Br)OC1=O (centres undefined) |  | inactive |  | 
O=C1OC(=C(Br)Br)C=C1C(Br)Br |  | inactive | 80 | 
CC1=CC(=C(Br)Br)OC1=O |  | inactive | 63 | 
CC1=C(Br)/C(=C/Br)OC1=O |  | inactive | 75 | 
CC1=CC(C)OC1=O (centres undefined) |  | inactive |  | 
CC1=CC(=O)OC1=O |  | inactive |  | 
CC1=C(Br)C(C(Br)Br)OC1=O (centres undefined) |  | inactive | 19 | 
O=C1OC(=C(Br)Br)C=C1CBr |  |  |  | 390
COC1=CC(=O)OC1 |  | inactive |  | 
